M4 antag = blocks acetylcholine activation of human M4 receptor; P08173; CHO-hM4 cells, ACh EC80, Fluo-8 calcium fluorescence; inhibition, % at 3 µM; hit rate 0.73% among 360,000; AID 624125;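 active = inhibition above its plate's cutoff, the mean inhibition of sample wells plus 3 SD, cut at about 27% in these data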;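 note: 0% = acetylcholine EC80 with DMSO and 100% = DMSO without agonist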
CHRM4 agonist = CHRM4 agonism in calcium assay | P08173 | CHO-K1 hM4/Gqi5, Fluo-8 calcium fluorescence; vehicle 0%, full acetylcholine response 100% | activation, % at 3 µM | hit rate 0.14% among 360,000;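 active = activation above the run mean over all test wells plus 3 SD, cut at about 32% in these data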;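 note: peak over basal fluorescence ratio per well then scaled between controls; 0% = DMSO wells and 100% = acetylcholine at EC100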
TAAR1 antagonist = antagonists of human TAAR1; Q96RJ0; inhibition, % at 3 µM; CHO RD-HGA16 TAAR1, Fluo-8 calcium fluorescence, antagonist; hit rate 1.5% among 360,000;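 active = inhibition above a per-plate cutoff, the mean inhibition of test compounds on that plate plus 3 SD, cut at about 49% in these data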;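 note: 0% = DMSO plus EC80 beta-PEA response and 100% = DMSO alone without agonist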
Target sequence (Q96RJ0 whole entry, looked up): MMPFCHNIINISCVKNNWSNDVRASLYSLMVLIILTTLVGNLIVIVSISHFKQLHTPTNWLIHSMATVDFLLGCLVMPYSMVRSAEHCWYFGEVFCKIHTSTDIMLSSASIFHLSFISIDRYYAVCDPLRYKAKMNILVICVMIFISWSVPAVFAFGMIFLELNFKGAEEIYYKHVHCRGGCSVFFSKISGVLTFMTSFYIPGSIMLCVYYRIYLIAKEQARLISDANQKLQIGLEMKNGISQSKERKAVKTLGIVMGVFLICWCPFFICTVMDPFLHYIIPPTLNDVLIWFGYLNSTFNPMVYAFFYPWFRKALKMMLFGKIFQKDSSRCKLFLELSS
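Material: RD-HGA16 CHO cells with stable hTAAR1 and Gα16; Dosing: single nominal final test compound concentration of 3 µM; Schedule: seeding 17-24 h prior, 75-min 37 °C, 30-min RT dye loading; Detection: kinetic Fluo-8 calcium fluorescence measurement; Measure: % inhibition from peak post-agonist over basal fluorescence ratio; Benchmarks: vehicle and agonist controls.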
CHRM4 PAM = CHRM4 positive allosteric modulation; P08173; CHO-K1 hM4/Gqi5, Fluo-8 calcium fluorescence, ACh EC20; 0% = ACh EC20, 100% = maximal ACh; activation, % at 3 µM; hit rate 0.4% among 360,000; AID 624126;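 active = activation above its plate's cutoff, the mean activation of sample wells plus 3 SD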
TAAR1 agonist = agonists of human TAAR1. CHO RD-HGA16 TAAR1, Fluo-8 calcium fluorescence; vehicle wells 0%, saturating PEA agonist 100%. activation, % at 3 µM. hit rate 0.99% among 360,000. AID 624467;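 active = activation above the mean activation of all test compounds in the run plus 3 SD, cut at about 38% in these data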
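System: CHO RD-HGA16 cells carrying human TAAR1 plus Gα16; Incubation: 17-24 h seeding, 75 min 37 °C dye, 30 min RT; Measured by: Fluo-8 fluorescence, 5 s baseline then 140 s kinetic read; Control set: DMSO and PEA EC100; Replication: single well for each compound.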
nonsel antag count = nonselective antagonist in TAAR1 antagonist counter-screen | shares compounds with TAAR1 antagonist | counterscreen cell line, calcium fluorescence, antagonist mode | inhibition, % at 3 µM | hit rate 77% among 2,400 | AID 651780; in the data active = inhibition above about 22%;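 note: CHO-Ga16 host cells stimulated with ATP at an EC80 level; 0% = agonist EC80 plus vehicle and 100% = vehicle without agonist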
TAAR1 antag conf = confirmation of human TAAR1 antagonists; shares compounds with TAAR1 antagonist; TAAR1-expressing cells, fluorescence antagonist read-out; inhibition, % at 3 µM; hit rate 40% among 2,400; in the data active = inhibition above about 49%;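 note: CHO-Ga16 host cells challenged with agonist PEA near its EC80; 0% = agonist at EC80 plus vehicle and 100% = vehicle with no agonist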
Ga16 nonsel ag = nonselective Ga16 agonist in TAAR1 antagonist counter-screen. shares compounds with TAAR1 antagonist. Ga16-expressing cells, calcium fluorescence, agonist counterscreen. activation, % at 3 µM. hit rate 18% among 2,400. AID 651953; in the data active = activation above about 12%;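 note: 0% = vehicle wells and 100% = saturating stimulus response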
TAAR1 ag counter = activates human TAAR1 in antagonist counter-screen; shares compounds with TAAR1 antagonist; hTAAR1 cell line, fluorescence activation, agonist mode; activation, % at 3 µM; hit rate 2% among 2,400; AID 651955; in the data active = activation above about 37%;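 note: CHO cells stably expressing TAAR1 with calcium dye readout; 0% = DMSO vehicle and 100% = full agonist response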
* marks the source's active call; other numbers are inactive results; . = no result given. In the library only some 3% were active in any assay of this set; here they are far more common.

SMILES | M4 antag | CHRM4 agonist | TAAR1 antagonist | CHRM4 PAM | TAAR1 agonist | nonsel antag count | TAAR1 antag conf | Ga16 nonsel ag | TAAR1 ag counter
CC(C)(C)OC(=O)NCc1ccc(CNC(=O)c2nc[nH]c2C(=O)NCc2ccccc2)cc1 | -1 | 6 | 57* | -2 | 18 | 35* | 44 | 7 | 4
O=C(N/N=C/c1cccc(O)c1)c1ccc(COc2ccccc2Br)cc1 | -1 | 1 | 91* | -9 | 0 | 27* | 78* | 4 | 5
COc1ccc2c(C(=O)NCc3ccc4c(c3)OCO4)c(-c3ccc(S(C)(=O)=O)cc3)sc2c1 | -6 | 7 | 64* | 8 | 21 | 36* | 55* | 8 | 12
CC1CC(=O)Nc2ccccc2N1C(=O)CSc1ccc2ccccc2n1 (stereo unspecified) | -7 | 3 | -25 | 6 | 5 | . | . | . | .
Cc1ccccc1-c1ccc2c(c1)[C@@H]1C[C@H]3[C@@H](CN1CC2)[C@H](C)OC(C1CCCCC1)N3C (stereo partly specified) | . | . | -17 | . | 2 | . | . | . | .
CC(C)(C)c1ccc(OCC(=O)NNC(=S)NC(=O)c2ccco2)c(Br)c1 | -2 | 0 | -8 | 0 | 6 | . | . | . | .
COc1ccc2cc(-c3cc(C(=O)OCC(=O)NC4CCS(=O)(=O)C4)c4ccccc4n3)ccc2c1 (stereo unspecified) | 9 | 2 | 59* | -1 | 16 | 41* | 51* | 12* | 9
O=C(COC(=O)[C@@H]1CC(O)CN1S(=O)(=O)c1ccccc1[N+](=O)[O-])Nc1ccc2ccccc2c1 (stereo partly specified) | 3 | 11 | 68* | -12 | 25 | 41* | 50* | 16* | 13
N#Cc1c(N)[nH]c2ccc(Sc3ccccc3)cc12 | -12 | 15 | 54* | 5 | 25 | 28* | 41 | 12* | 24
Cc1ccc(F)cc1C(=O)N1CCCCC1c1cc(C(=O)NC(C)C)no1 (stereo unspecified) | -13 | 2 | -2 | 4 | 0 | . | . | . | .
O=C(C[C@H]1C/C=C\CC[C@H](Cc2ccc(F)cc2)C(=O)O[C@@H](c2ccccc2)CNC1=O)N[C@@H](CO)Cc1ccccc1 | 1 | 9 | 59* | 3 | 33 | 35* | 49* | 10 | 12
CC(c1nc2ccccc2[nH]1)n1c(=O)c(-c2ccco2)nc2ccccc21 (stereo unspecified) | 6 | -2 | 1 | 2 | -1 | . | . | . | .
O=C(Nc1cc(C(F)(F)F)ccc1N1CCCCC1)C1=COCCO1 | -16 | 0 | -28 | 5 | -1 | . | . | . | .
c1ccc(Oc2ccc(-n3cnnn3)cc2)cc1 | -7 | 0 | 105* | 11 | -1 | 8 | 2 | 4 | 5
CCN(CC)Cc1cc(NC2=NS(=O)(=O)c3ccccc32)ccc1OC(=O)c1ccccc1 | -5 | 0 | -7 | 0 | 1 | . | . | . | .
COc1ccc(-c2cc(C(=O)N(C)CC(=O)Nc3cccc(F)c3)c3ccccc3n2)cc1 | 13 | 17 | 82* | -8 | 8 | 41* | 61* | 10 | 6
S=c1[nH]nc(-c2ccncc2)n1/N=C/C=C/c1ccccc1 | -8 | 0 | -7 | 11 | 3 | . | . | . | .
O=[N+]([O-])c1ccc(N/N=C/c2c[nH]c3ccccc23)cc1 | 21 | 17 | 89* | -10 | 25 | 36* | 63* | 18* | 9
CN1CCN(c2ncnc3c2c(-c2ccccc2)cn3-c2ccc(F)cc2)CC1 | 7 | 15 | 60* | -11 | 10 | 11 | 53* | 9 | 28
COc1ccc(C)cc1NC(=O)CCc1c(C)nn(-c2ccc(N3CCCCC3)nn2)c1C | 7 | 14 | 50* | -5 | 8 | 31* | 43 | 6 | 4
CCC(=O)NC(=S)Nc1ccc(NC(=O)c2ccc(Br)o2)cc1 | 3 | 2 | 0 | -6 | -1 | . | . | . | .

Source: PubChem (The Scripps Research Institute Molecular Screening Center)
